Compound activity: PubChem, Johns Hopkins Ion Channel Center
TRPC4 PAM = positive allosteric modulators of TRPC4, primary screen, cell-based, mouse TRPC4beta, HEK293 mu-opioid, Fluo-4 calcium; B-score at 10 µM; AID 2227, 2009; hit rate 0.42% among 310,000; DAMGO EC20, Fluo-4 Ca2+ flux; active compounds read high;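 active means B-score of calcium response area above 5 SD of library B-scores, with initial fluorescence ratio within 5 SD of library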
TRPC4 block = inhibitors of mouse TRPC4 channel, primary screen, Fluo4 calcium, HEK293 TRPC4beta/mu-opioid cells. Short transient receptor potential channel 4 (Mus musculus), Q9QUQ5. DAMGO-evoked Fluo4 calcium flux; active compounds read low. B-score at 10 µM. hit rate 0.39% among 300,000;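 active means B-score over 3 SD under the library average, no early fluorescence shift, positive overall ratio signal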
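Assay system: HEK293 cells with stable TRPC4beta plus mu-opioid receptor expression; Probe or stimulus: DAMGO in two steps, submaximal then maximal; Dosing: single-point compound dosing; Measured by: Fluo4 calcium-dye fluorescence, kinetic read; Read-out basis: B score from integrated Fluo4 fluorescence ratio.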
TRPC6 act = mouse TRPC6 channel activators, primary screen, cell-based, HEK293, membrane potential dye; Short transient receptor potential channel 6 (Mus musculus), Q61143; HEK293-TRPC6 membrane potential dye fluorescence; active compounds read high; B-score at 10 µM; hit rate 0.13% among 310,000; AID 2550, 2010;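 active means B-score of the integrated fluorescence ratio above library mean plus 3 SD, and starting fluorescence ratio within library mean plus 5 SD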;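 further: higher score means more depolarization so channel activation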
Target sequence (Q61143 whole entry, looked up): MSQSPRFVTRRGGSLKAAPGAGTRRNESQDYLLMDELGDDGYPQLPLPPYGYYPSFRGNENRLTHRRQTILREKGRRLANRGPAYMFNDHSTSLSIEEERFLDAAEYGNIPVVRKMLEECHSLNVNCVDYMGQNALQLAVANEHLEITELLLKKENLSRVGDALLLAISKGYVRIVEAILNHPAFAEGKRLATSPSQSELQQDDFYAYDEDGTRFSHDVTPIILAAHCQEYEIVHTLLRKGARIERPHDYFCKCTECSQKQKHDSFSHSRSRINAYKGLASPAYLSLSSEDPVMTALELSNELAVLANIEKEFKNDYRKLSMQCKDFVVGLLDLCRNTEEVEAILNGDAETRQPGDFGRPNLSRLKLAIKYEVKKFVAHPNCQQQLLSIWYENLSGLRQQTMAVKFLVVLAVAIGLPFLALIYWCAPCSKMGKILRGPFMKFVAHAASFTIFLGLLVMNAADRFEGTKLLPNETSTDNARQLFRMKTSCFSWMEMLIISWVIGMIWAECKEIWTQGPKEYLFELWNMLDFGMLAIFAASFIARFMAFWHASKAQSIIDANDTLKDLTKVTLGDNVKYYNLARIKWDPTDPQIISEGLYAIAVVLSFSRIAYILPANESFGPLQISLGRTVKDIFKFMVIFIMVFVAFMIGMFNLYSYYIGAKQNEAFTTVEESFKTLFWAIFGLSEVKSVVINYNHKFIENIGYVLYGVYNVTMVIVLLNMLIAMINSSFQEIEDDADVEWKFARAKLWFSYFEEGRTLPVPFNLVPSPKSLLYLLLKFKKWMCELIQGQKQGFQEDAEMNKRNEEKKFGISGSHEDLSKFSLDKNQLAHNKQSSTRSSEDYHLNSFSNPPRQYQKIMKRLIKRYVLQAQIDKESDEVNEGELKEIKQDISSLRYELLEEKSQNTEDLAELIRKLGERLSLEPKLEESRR
TRPC4 act = activators of mouse TRPC4 channel, primary screen, Fluo4 calcium, HEK293 TRPC4beta/mu-opioid cells; Short transient receptor potential channel 4 (Mus musculus), Q9QUQ5; Fluo4 calcium fluorescence; active compounds read high; hit rate 0.49% among 310,000; B-score at 10 µM; AID 2237, 2010;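 active means B-score above 5 SD of library B-scores, and initial fluorescence ratio not above library mean plus 5 SD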;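 further: positive B-score marks a calcium rise read as TRPC4 activation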
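system = HEK293 cells stably co-expressing mouse TRPC4beta and mu-opioid receptor | schedule = Fluo4 dye loading 45 min at room temperature, 110 s recording | measure = B-scored integrated calcium fluorescence ratio | signal = Fluo4 calcium-sensitive dye fluorescence, kinetic, 1 Hz baseline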
TRPC6 inhibitor = mouse TRPC6 channel inhibitors, primary screen, cell-based, HEK293, membrane potential dye; ACh-evoked depolarization; active compounds read low; B-score at 10 µM; hit rate 1.1% among 310,000; AID 2553, 2010;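 active means B-score under library mean minus 3 SD, initial fluorescence not abnormally high, positive integrated signal ratio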;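 further: B-score derived from integrated fluorescence ratio over the kinetic read; more negative B-score means stronger inhibition of depolarization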
TRPC4 sel inh 2 = mouse TRPC4 off-target activity of TRPC6 inhibitors, second screen; shares compounds with TRPC6 inhibitor; HEK293 TRPC4/MOR, membrane potential dye fluorescence; channel activated by saturating DAMGO dose; inhibition, % at 10 µM; hit rate 42% among 920; AID 2776;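 active means compounds whose fluorescence signal differed from control wells by over 3 SD, either direction, in both duplicate plates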
TRPC4 spec = mouse TRPC4 modulation by TRPC6 hits, confirmation, selectivity assay for TRPC6 inhibitor project, cell-based, HEK293 TRPC4/mu-opioid, membrane potential dye | activity change, negative = inhibition, % at 10 µM | membrane potential fluorescence | AID 2777, 2010 | shares compounds with TRPC6 inhibitor | hit rate 61% among 920;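 active means rise or fall in signal beyond 3 SD of buffer-only wells in both replicate plates, either sign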;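 further: integrated kinetic ratio of fluorescence range over baseline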
HEK293 MPD ctr 2-1 = nonspecific membrane potential effects, parental HEK293, confirmation, counter-screen for TRPC6 inhibitor project, cell-based, second counter screen. parental HEK293 membrane potential dye fluorescence; maximal acetylcholine challenge after compound addition. signal change vs control, % at 10 µM. shares compounds with TRPC6 inhibitor. hit rate 31% among 920;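 active means membrane potential signal moving either way by over 3 SD of the maximum-effect control, in both duplicate plates, meaning non-specific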
HEK293 MPD ctr-1 = membrane potential modulation in parental HEK293, confirmation, counter-screen for TRPC6 inhibitor project, cell-based | shares compounds with TRPC6 inhibitor | parental HEK293 membrane potential dye fluorescence | membrane potential signal change, % at 10 µM | hit rate 60% among 920;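 active means membrane potential signal shifting up or down by more than 3 SD of buffer-only wells, on both duplicate plates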
HEK293 MPD ctr-2 = parental HEK293 membrane potential modulation, confirmation, counter-screen for TRPC6 modulator project, cell-based; membrane potential signal change, % at 10 µM; hit rate 51% among 2,400; AID 488924, 2010; shares compounds with TRPC6 inhibitor; membrane potential dye fluorescence;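 active means membrane potential signal moves up or down beyond 5 SD from buffer-only wells, on both duplicate plates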
HEK293 MPD ctr 2-2 = second counter-screen for TRPC6 modulators: effect in parental HEK293 cells; membrane potential dye fluorescence; after compound, maximal acetylcholine stimulation; AID 488926; shares compounds with TRPC6 inhibitor; hit rate 14% among 2,400; inhibition, % at 10 µM;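 active means membrane potential signal drops by more than 5 SD from the mean control signal, in both duplicate plates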
TRPC4/MOR mod = TRPC4 modulation by TRPC6 hit compounds, confirmation, selectivity assay for TRPC6 modulator project, cell-based, HEK293 TRPC4/mu-opioid, membrane potential dye, mouse. shares compounds with TRPC6 inhibitor. membrane potential fluorescence. percent change from control (negative = decrease, positive = increase), % at 10 µM. hit rate 69% among 2,400. AID 488927, 2010;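 active means membrane potential signal moved up or down beyond 5 SD of buffer control wells, in both duplicate plates, actives on both sides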
TRPC4/MOR inh 2 = second check of whether TRPC6 modulators also affect mouse TRPC4. AID 488928. HEK293 TRPC4/mu-opioid, membrane potential dye fluorescence; stimulated with maximal-effect DAMGO. hit rate 55% among 2,400. inhibition, % at 10 µM. shares compounds with TRPC6 inhibitor;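 active means drop in membrane potential signal beyond 5 SD of the control wells in both duplicate plates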;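 further: TRPC4 counter screen for TRPC6 hits run under conditions tuned for TRPC6 not TRPC4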
TRPC6 block conf = mouse TRPC6 channel inhibitors, confirmation, HEK293 cells, membrane potential dye, duplicate; inhibition, % at 10 µM; AID 488960, 2010; shares compounds with TRPC6 inhibitor; hit rate 43% among 3,300; ACh-evoked depolarization;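 active means fluorescence ratio falls more than 5 SD below the full-stimulation control mean, in both duplicate runs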;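 further: integrated fluorescence ratio of peak minus minimum over baseline after agonist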
TRPC6 act conf = mouse TRPC6 channel activators, confirmation, HEK293 cells, membrane potential dye, duplicate; AID 488961, 2010; HEK293-TRPC6 membrane potential dye fluorescence, FDSS; activation, % at 10 µM; hit rate 11% among 2,800; shares compounds with TRPC6 inhibitor;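 active means ratio signal rise beyond 5 SD above unstimulated control wells' mean, seen in both duplicate runs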
Of the large screens only hits and unclear results are named; the others gave an inactive call (follow-up assays come after a bar, where shown). Hits are enriched below; roughly 2.3% of the tested compounds scored in any of these assays.

O=C1/C(=C/c2ccc(Cl)cc2)NC(=S)N1Cc1cccnc1	none
CC(C)OC(=O)c1c(N)n(CCCN2CCOCC2)c2nc3ccccc3nc12	none
CCOC(=O)N1CCC(N(C(=O)Nc2ccc(Cl)c(Cl)c2)C(C)CC)CC1 (stereo not given)	TRPC6 inhibitor -6.42 | HEK293 MPD ctr-2 inactive | HEK293 MPD ctr 2-2 inactive | TRPC4/MOR mod inactive | TRPC4/MOR inh 2 inactive | TRPC6 block conf inactive | TRPC6 act conf inactive
Cc1ccc2nc(C)cc(Nc3ccc4c(c3)OCCO4)c2c1	TRPC4 block -8, TRPC6 inhibitor -6.3 | HEK293 MPD ctr-2 -72% | HEK293 MPD ctr 2-2 inactive | TRPC4/MOR mod inactive | TRPC4/MOR inh 2 67% | TRPC6 block conf 64% | TRPC6 act conf inactive
COc1cc2c(cc1OC)C(c1ccc(Cl)cc1)=NCC2	TRPC6 inhibitor -6.2 | HEK293 MPD ctr-2 -275% | HEK293 MPD ctr 2-2 inactive | TRPC4/MOR mod -40% | TRPC4/MOR inh 2 52% | TRPC6 block conf 44% | TRPC6 act conf inactive
Cc1ccc(SCCNC(=S)Nc2ccc(C)c(C)c2)cc1	TRPC6 inhibitor -5.7 | HEK293 MPD ctr-2 active | HEK293 MPD ctr 2-2 active | TRPC4/MOR mod -266% | TRPC4/MOR inh 2 77% | TRPC6 block conf inactive | TRPC6 act conf inactive
COc1ccc(-c2csc(NC(=O)c3ccccc3NS(=O)(=O)c3ccc(F)c(F)c3)n2)cc1	TRPC6 inhibitor -5.3 | HEK293 MPD ctr-2 inactive | HEK293 MPD ctr 2-2 inactive | TRPC4/MOR mod -15% | TRPC4/MOR inh 2 56% | TRPC6 block conf 64% | TRPC6 act conf inactive
CC1CC(C)CN(CCCNC(=O)c2ccc3c(c2)ncn3C2CCCC2)C1 (stereo not given)	none
COc1ccc(OCC(=O)N2c3ccc(C)cc3C3CN(C)CCC32)cc1 (stereo not given)	none
COc1ccc(CCNC(=O)C(=O)NCC2OCCN2S(=O)(=O)c2cc(F)ccc2F)cc1OC (stereo not given)	none
Fc1cccc(Nc2cc(-n3cccn3)ncn2)c1	none
O=C(CSc1nnc(CNC(=O)c2ccco2)o1)Nc1cccc(Cl)c1	none
Cc1c2c(n3c(nc4ccccc43)c1C#N)N(CCN(C)C)CC2	TRPC6 inhibitor -11 | HEK293 MPD ctr-2 -324% | HEK293 MPD ctr 2-2 95% | TRPC4/MOR mod -60% | TRPC4/MOR inh 2 71% | TRPC6 block conf 70% | TRPC6 act conf inactive
COc1ccc(C2=CSC3=NCCN23)cc1Br	TRPC6 inhibitor -5.22 | HEK293 MPD ctr-2 inactive | HEK293 MPD ctr 2-2 inactive | TRPC4/MOR mod inactive | TRPC4/MOR inh 2 35.5% | TRPC6 block conf inactive | TRPC6 act conf inactive
Nc1ccc(-c2cc3ccccc3oc2=O)cc1	none
NC(=O)CCn1c(C(=O)c2cc(Cl)c(N)c(Cl)c2)c2ccccc2[n+]1[O-]	none
CCC(C)c1nc2ccsc2c(N2CCOC2=O)c1-c1ccccc1 (stereo not given)	none
Cc1onc(-c2ccccc2)c1C(=O)N/N=C/c1ccc([N+](=O)[O-])s1	TRPC6 inhibitor -8.2 | TRPC4 sel inh 2 inactive | TRPC4 spec inactive | HEK293 MPD ctr 2-1 inactive | HEK293 MPD ctr-1 inactive | TRPC6 block conf inactive | TRPC6 act conf inactive
CCOC(=O)c1nnc(-c2ccccc2)nc1NCc1ccccc1	none
O=[N+]([O-])c1cc(/C=N/O)ccc1N1CCCC1	none
COc1ccc(CNC(=O)C2=CC(c3ccc(OC)c(OC)c3)=NS(=O)(=O)N2C)cc1	none
Oc1ccccc1N=Cc1c(O)ccc2ccccc12	TRPC6 inhibitor -5.3 | HEK293 MPD ctr-2 inactive | HEK293 MPD ctr 2-2 inactive | TRPC4/MOR mod 38% | TRPC4/MOR inh 2 inactive | TRPC6 block conf inactive
N=c1c(C(=O)NCCN2CCOCC2)cc2c(=O)n3ccccc3nc2n1CCc1ccccc1	TRPC6 inhibitor -7.8 | TRPC4 sel inh 2 64% | TRPC4 spec -20% | HEK293 MPD ctr 2-1 -78% | HEK293 MPD ctr-1 -246% | TRPC6 block conf 99% | TRPC6 act conf inactive
N=c1c(C(=O)NC2CCCCC2)cc2c(=O)n3ccccc3nc2n1Cc1cccnc1	TRPC6 inhibitor -5.49 | HEK293 MPD ctr-2 -84.5% | HEK293 MPD ctr 2-2 inactive | TRPC4/MOR mod -23.5% | TRPC4/MOR inh 2 30.5% | TRPC6 block conf 36.5% | TRPC6 act conf inactive
